Here are results for two compounds from ChEMBL document CHEMBL6134794, “Anti-Schistosomal activity and ADMET properties of 1,2,5-oxadiazinane-containing compound synthesized by visible-light photoredox catalysis” (RSC Med Chem, 2024).

Data set [1] can be described thus: Cardiotoxicity in human iPSC-CM cells assessed as effect on pulse waveform by measuring calcium ion influx at 0.2 to 20 uM incubated for 60 mins by fluorescent indicator analysis. The class given is toxicity, cell-based. Particulars: 1 h, dose 0.2-20 µM. The method, boiled down:
(§1)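 Human iPS cell-derived cardiomyocytes were seeded at 30,000 cells/well on gelatin and maintained 9 days. Cells were then stained with a Ca²⁺-sensitive cardiotoxicity dye kit. Ca²⁺ transients were recorded on an FDSS kinetic imager before and after compound addition.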

Data set [2] can be described thus: Stability of the compound at pH 1.2 at 5 uM assessed as compound remaining incubated for 1 hrs by LC-MS/MS analysis relative to control. The class given is physicochemical. Conditions: buffer, read-out: Stability. The method, boiled down:
(§2)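 Compound at 5 μM in pH 1.2 dissolution test solution 1 or in PBS pH 7.4, held at 37 °C for 0, 1 and 5 h. Reactions were quenched with acetonitrile and centrifuged. Parent remaining was quantified by LC-MS/MS as a percentage of the 0 h sample.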

For data set [3], the system named is Schistosoma mansoni. Nature of the data set: Anti-schistosomal activity against adult male Schistosoma mansoni assessed as motility by measuring measuring pairing and varied movement intensity using viability scale at 10 uM incubated for 24 hrs by inverted microscopic analysis. The class given is functional.
Data set [4] deals with Schistosoma mansoni. Nature of the data set: Anti-schistosomal activity against adult male Schistosoma mansoni assessed as motility by measuring pairing and varied movement intensity using viability scale at 10 uM incubated for 1 hr by inverted microscopic analysis. The class given is functional.
Data set [5] is described as follows: Stability of the compound at pH 1.2 at 5 uM assessed as compound remaining incubated for 5 hrs by LC-MS/MS analysis relative to control. The class given is physicochemical. Conditions: buffer, read-out: Stability. The method, boiled down: as §2
The test system of data set [6] is HeLa. Nature of the data set: Cytotoxicity against human HeLa cells assessed as cell viability at 30 uM incubated for 48 hrs by absorbance based WST-8 assay (reference value: 100 %). Particulars: read-out: Activity. The class given is functional. The method, boiled down: (§3)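 HeLa cells seeded at 1,000 cells/well and exposed to compound at 10, 20 or 30 μM for 2 days. WST-8 absorbance was read at 405 nm. Viability is expressed relative to DMSO-treated wells (100%).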
On the technique in general: Formazan colour is commonly taken as a measure of viable cells.

Data set [7] in a line: Cardiotoxicity in human iPSC-CM cells assessed as effect on beat intervals by measuring calcium ion influx at 0.2 to 20 uM incubated for 60 mins by fluorescent indicator analysis. The class given is toxicity, cell-based. Conditions: 1 h, dose 0.2-20 µM. The method, boiled down: as §1
A short description of data set [8]: Stability of the compound in PBS at pH 7.4 at 5 uM assessed as compound remaining incubated for 5 hrs by LC-MS/MS analysis relative to control. The class given is physicochemical. Particulars: read-out: Stability. The method, boiled down:
as §2

The test system of data set [9] is Schistosoma mansoni. As to the kind of experiment: Anti-schistosomal activity against adult male Schistosoma mansoni assessed as worm death at 10 uM incubated for 1 to 120 hrs by inverted microscopic analysis. The class given is functional, organism-based. Particulars: time 1-120 hrs. The method, boiled down: (§4)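 Adult worms freshly isolated from infected mice; cultured in RPMI 1640 with 5% FBS and penicillin/streptomycin, with or without compound (0.1, 1, 10 μM), at 37°C under 5% CO₂.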

Data set [10] has as its system Schistosoma mansoni. Nature of the data set: Anti-schistosomal activity against adult male Schistosoma mansoni assessed as motility by measuring pairing and varied movement intensity using viability scale at 10 uM incubated for 120 hrs by inverted microscopic analysis. The class given is functional.
Data set [11] concerns Schistosoma mansoni. As to the kind of experiment: Anti-schistosomal activity against adult female Schistosoma mansoni assessed as motility by measuring pairing and varied movement intensity using viability scale at 10 uM incubated for 1 hr by inverted microscopic analysis. The class given is functional.
Data set [12] in a line: Stability of the compound in PBS at pH 7.4 at 5 uM assessed as compound remaining incubated for 1 hr by LC-MS/MS analysis relative to control. The class given is physicochemical. Particulars: read-out: Stability. The method, boiled down: as §2
Data set [13] has as its system Schistosoma mansoni. Nature of the data set: Anti-schistosomal activity against adult female Schistosoma mansoni assessed as motility by measuring pairing and varied movement intensity using viability scale at 10 uM incubated for 120 hrs by inverted microscopic analysis. The class given is functional.
The subject of data set [14] is Schistosoma mansoni. Nature of the data set: Anti-schistosomal activity against adult female Schistosoma mansoni assessed as worm death at 10 uM incubated for 1 to 120 hrs by inverted microscopic analysis. The class given is functional, organism-based. Particulars: time 1-120 hrs. The method, boiled down:
as §4

A short description of data set [15]: Apparent permeability in human Caco-2 cells at 25 uM incubated for 2 hrs by LC-MS/MS analysis. The class given is ADME, cell-based. The method, boiled down: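 Compound at 25 µM in HBSS added to the apical side of cultured Caco-2 monolayers in transwells, with HBSS plus 1% BSA on the basolateral side. After 2 h both compartments were collected, acetonitrile-treated and centrifuged. Supernatants were quantified by LC-MS/MS and Papp calculated. "High" class means Papp above that of propranolol.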

For data set [16], the system named is Schistosoma mansoni. Nature of the data set: Anti-schistosomal activity against adult female Schistosoma mansoni assessed as motility by measuring pairing and varied movement intensity using viability scale at 10 uM incubated for 24 hrs by inverted microscopic analysis. The class given is functional.
Data set [17] in a line: Cardiotoxicity in human iPSC-CM cells assessed as effect on beat intervals by measuring calcium ion influx at 0.2 uM incubated for 60 mins by fluorescent indicator analysis. Conditions: 1 h. The class given is toxicity, cell-based. The method, boiled down:
as §1

A short description of data set [18]: Metabolic stability in human liver microsome assessed as compound remaining at 500 uM incubated for 10 mins in presence of NADPH and G6PDH by LC-MS/MS analysis. Particulars: liver microsomes. Background: Liver microsomes are vesicles of endoplasmic reticulum, rich in cytochrome P450 enzymes.
The nature of data set [19]: Cardiotoxicity in human iPSC-CM cells assessed as effect on pulse waveform by measuring calcium ion influx at 0.2 uM incubated for 60 mins by fluorescent indicator analysis. The class given is toxicity, cell-based. Particulars: 1 h. The method, boiled down: as §1
The test system of data set [20] is HeLa. Nature of the data set: Cytotoxicity against human HeLa cells assessed as cell viability at 10 uM incubated for 48 hrs by absorbance based WST-8 assay (reference value: 100 %). Particulars: read-out: Activity. The class given is functional. The method, boiled down: as §3
A short description of data set [21]: Metabolic stability in mouse liver microsome assessed as compound remaining at 500 uM incubated for 60 mins in presence of NADPH and G6PDH by LC-MS/MS analysis. Conditions: liver microsomes.
Data set [22] in a line: Metabolic stability in human liver microsome assessed as compound remaining at 500 uM incubated for 60 mins in presence of NADPH and G6PDH by LC-MS/MS analysis. Conditions: liver microsomes.
A short description of data set [23]: Lipophilicity, logD of the compound in phosphate-buffered saline (PBS) at pH 7.4 at 100 uM incubated for 20 mins by UPLC analysis. The class given is physicochemical. Conditions: buffer, pH 7.4, 20 min. The method, boiled down:
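Compound at 100 μM final in PBS with 1% DMSO. logD (pH 7.4) was derived from UPLC (BEH C18) retention times against standards of known logD. Mobile phase was ammonium acetate/acetonitrile, 2–98% B over 1 min at 0.8 mL/min.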

In data set [24] the test system is Schistosoma mansoni. Nature of the data set: Anti-schistosomal activity against adult female Schistosoma mansoni assessed as motility by measuring full detachment with weak movement using viability scale at 10 uM incubated for 1 hr by inverted microscopic analysis. The class given is functional. The method, boiled down: as §4
Data set [25] deals with Schistosoma mansoni. As to the kind of experiment: Anti-schistosomal activity against adult female Schistosoma mansoni assessed as motility by measuring full detachment with weak movement using viability scale at 10 uM incubated for 24 hrs by inverted microscopic analysis. The class given is functional.
Data set [26] is described as follows: Cardiotoxicity in human iPSC-CM cells assessed as effect on pulse waveform by measuring calcium ion influx at 2 uM incubated for 60 mins by fluorescent indicator analysis. The class given is toxicity, cell-based. Conditions: 1 h. The method, boiled down:
as §1

Data set [27] can be described thus: Cardiotoxicity in human iPSC-CM cells assessed as effect on pulse waveform by measuring calcium ion influx at 20 uM incubated for 60 mins by fluorescent indicator analysis. The class given is toxicity, cell-based. Conditions: 1 h. The method, boiled down: as §1
Data set [28] concerns Schistosoma mansoni. As to the kind of experiment: Anti-schistosomal activity against adult female Schistosoma mansoni assessed as motility by measuring full detachment with weak movement using viability scale at 10 uM incubated for 120 hrs by inverted microscopic analysis. The class given is functional.
Data set [29] in a line: Cardiotoxicity in human iPSC-CM cells assessed as decrease in beat interval by measuring calcium ion influx at 20 uM incubated for 60 mins by fluorescent indicator analysis. The class given is toxicity, cell-based. Conditions: 1 h. The method, boiled down:
as §1

Data set [30] can be described thus: Cardiotoxicity in human iPSC-CM cells assessed as decrease in beat interval by measuring calcium ion influx at 2 uM incubated up to 30 mins by fluorescent indicator analysis. The class given is toxicity, cell-based. Particulars: 0.5 h. The method, boiled down:
as §1

Data set [31] can be described thus: Cardiotoxicity in human iPSC-CM cells assessed as effect on beat interval by measuring calcium ion influx at 2 uM measured within 60 mins by fluorescent indicator analysis. The class given is toxicity, cell-based. Particulars: 1 h. The method, boiled down: as §1
A short description of data set [32]: Metabolic stability in mouse liver microsome assessed as compound remaining at 500 uM incubated for 10 mins in presence of NADPH and G6PDH by LC-MS/MS analysis. Conditions: liver microsomes.

Activity calls are given as the source filed them. The calls are words filed in the database; no cut-off is given here.

For `O=C(C1CCCCC1)N1CC(=O)N2CCc3ccccc3C2C1` (stereo not given) [PRAZIQUANTEL], the Activity result in data set [1] is on record as “Non-toxic”; in the data set on Schistosoma mansoni [3], 3.7; with Schistosoma mansoni [4], 3.7; in data set [7], “Non-toxic”; in the data set with Schistosoma mansoni [10] it was 3.3; in the data set with Schistosoma mansoni [11], 3.7. The Activity with Schistosoma mansoni [13] and in the data set with Schistosoma mansoni [16] was 3.3 throughout. Moreover, the remaining at 1 h, 5 µM was found to be 93.1% in data set [2] and 103% in [12]. Further, the remaining at 5 h, 5 µM was 95% in [5] and 100% in data set [8]. Besides, the viability at 30 µM with HeLa [6] is 97.1%. Further, the outcome in the data set with Schistosoma mansoni [9] and with Schistosoma mansoni [14] was inactive. Also, the Papp (in general, the rate of passage across a membrane or cell layer, normalised by area and donor concentration) at 2 h, 25 µM in data set [15] was 37.3 ×10⁻⁶ cm/s.

Regarding `O=C(C1CCCCC1)N1CON2CCc3ccccc3C2C1` (stereo not given), the Activity entry in data set [17] is listed as “Non-toxic”; in the data set with Schistosoma mansoni [3] it was 3; with Schistosoma mansoni [4], 3; in [19] it was “Non-toxic”; in the data set with Schistosoma mansoni [24] it was 2; in the data set on Schistosoma mansoni [25], 2. The Activity entry in data set [26] is “Non-toxic”; in data set [27], “Non-toxic”; in the data set on Schistosoma mansoni [10] it was 3; in the data set with Schistosoma mansoni [28], 2.3; in data set [29], “Toxic”; in data set [30] it was “Toxic”. For the same compound, the Activity result in data set [31] is reported as “Non-toxic”. In addition, the remaining at 1 h, 5 µM in data set [2] was 95.1%; in [12], 95.2%. For the same compound, in [5], the remaining at 5 h, 5 µM was 94.9%. Also, the figures for the remaining at 10 min, 500 µM in data set [18] and in data set [32] were 47.3% and 2.7%, respectively. Besides, the viability at 10 µM in the data set on HeLa [20] came out at 93.1%. Further, the remaining at 1 h, 500 µM in data set [21] worked out at 0.2%; in data set [22], 5.9%. For the same compound, the logD (usually lipophilicity at a set pH, counting ionised and neutral species) in data set [23] is reported as 4.1. In addition, the outcome with Schistosoma mansoni [9] was inactive. The Papp at 2 h, 25 µM in data set [15] stood at 30.5 ×10⁻⁶ cm/s.
